# MDM2 E3 inh – Mdm2 E3 ligase (human) inhibition; Q00987; cell-based MDM2 ubiquitination luciferase reporter, 2 h; 0 = plate control, 100 = twice control, blank-subtracted; signal enhancement, % at 5 µM; 0.11% of 210,000 active; AID 1230;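 active = signal enhancement of 30% or more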;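 also: luminescence tracks abundance of the self-degrading MDM2-luciferase fusion protein; higher signal means inhibition of MDM2 E3 ligase activity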
# Target sequence (Q00987 whole entry, looked up, the tested form may be a part): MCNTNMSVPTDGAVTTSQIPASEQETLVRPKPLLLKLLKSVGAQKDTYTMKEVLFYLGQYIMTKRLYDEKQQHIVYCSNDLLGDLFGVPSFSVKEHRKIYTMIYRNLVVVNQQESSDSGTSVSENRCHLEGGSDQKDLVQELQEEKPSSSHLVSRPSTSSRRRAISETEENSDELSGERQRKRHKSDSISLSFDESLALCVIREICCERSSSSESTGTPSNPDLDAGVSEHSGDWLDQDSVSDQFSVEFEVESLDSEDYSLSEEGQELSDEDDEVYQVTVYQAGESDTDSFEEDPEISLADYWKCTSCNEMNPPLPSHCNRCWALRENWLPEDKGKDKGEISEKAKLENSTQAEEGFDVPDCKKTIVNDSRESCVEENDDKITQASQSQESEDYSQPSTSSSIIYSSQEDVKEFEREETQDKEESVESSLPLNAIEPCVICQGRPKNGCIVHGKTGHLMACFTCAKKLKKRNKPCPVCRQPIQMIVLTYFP
#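 test system = mammalian cells stably expressing self-ubiquitinating, self-degrading MDM2 E3–luciferase fusion | quantity = 2000 cells/well | incubation = cell settling 4 h, compound treatment 2 h, both 37 °C | signal = luminescence with SteadyLite reagent, 15 min at room temperature | evaluation = % enhancement relative to plate controls after blank subtraction | benchmarks = plate controls and plate blanks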
# Beta2AR agonist – agonists of human beta-2 adrenergic receptor inducing internalization; P07550; Am2.2-beta2AR cells, FAP receptor internalization, flow cytometry; response, % (no concentration beside the values); 0.43% of 340,000 active; AID 504454;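 active = response above a set limit, near 3 SD of response in nonfluorescent compounds, cut at about 42% in these data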
# Mdm2 MdmX PPI – human Mdm2/MdmX binding inhibition | 3% of 330,000 active | O15151+Q00987 | SaOS-2 split-luciferase Mdm2/MdmX complementation, luminescence | AID 485346 | inhibition, % at 8 µM;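 active = inhibition of at least 50% at 8 µM in the primary screen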
# Dynein transport – blocks dynein driven cargo transport along microtubules | z-score, hits read low | 3617.4 mouse cells, GR-EGFP nuclear translocation imaging; test concentration mostly 20 µM; stimulated with dexamethasone, 1 µM; hits give low values | 0.47% of 220,000 active;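 active = plate z-score of nuclear minus cytoplasmic receptor signal below a set negative limit, without overly bright fluorescence or cell loss, cut at about -3.5 in these data, passing the limit was not always enough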;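 also: z-score of nuclear minus cytoplasmic ring GR-EGFP intensity difference per well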
#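 Buffer or medium: tet-free medium with charcoal-stripped serum / Also added: dexamethasone agonist, 1.0 µM final, for 30 min / Timing: induction 48 h, compound 1 h, agonist 30 min / Measured by: high-content fluorescence imaging after fixation / Read-out: nuclear-to-cytoplasmic GR-EGFP distribution per well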
# UPR XBP1 act – activators of adaptive arm of unfolded protein response (XBP1); activation, % at 20 µM; CHO-XBP1 luciferase reporter, IRE1-XBP1 UPR activation, luminescence; percent of tunicamycin response, DMSO as zero; 0.33% of 330,000 active;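 active = versus positive control, 20 µM dose yields 30% or more activation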;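 also: 100% = tunicamycin at 10 µg/mL and 0% = DMSO only wells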
#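 Material: IRE1-XBP1 luciferase reporter CHO line / Quantity: one thousand reporter cells per well / Buffer or medium: F12 with 10% serum / Compound: 20 µM single concentration, DMSO 1% / Times: 6 h treatment, 37 °C / Detection: Steady-Glo luciferase glow luminescence, 10 min after reagent addition / Benchmarks: tunicamycin high, DMSO low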
# CHOP UPR activ – activators of apoptotic arm of unfolded protein response (CHOP); activation, % at 10 µM; CHO-CHOP luciferase reporter, UPR activation, luminescence; percent of tunicamycin response over DMSO baseline; 0.34% of 330,000 active;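 active = at 10 µM dose, activation of 40% or more, normalized to positive control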;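 also: 100% = tunicamycin at 10 µg/mL and 0% = DMSO alone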
#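 assay system = CHO CHOP reporter cells | amount = 500 CHO-CHOP cells per well | buffer or medium = F12 with 10% FBS | incubation = 16-18 h cell attachment, then 6 h compound exposure, 37 °C | detection = luminescence read with Steady-Glo | read-out = percent activation relative to tunicamycin control | controls = tunicamycin high control, DMSO low control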
# Mdm2 MdmX conf – confirmation of human Mdm2/MdmX interaction inhibitors. shares compounds with Mdm2 MdmX PPI. Mdm2-MdmX binding, luminescent assay. inhibition, % at 8 µM. 55% of 10,000 active; in the data active = inhibition above about 40%
# FLuc counter – inhibits full-length luciferase, flagging false Mdm2/MdmX hits | shares compounds with Mdm2 MdmX PPI | SaOS-2 full-length luciferase counterscreen, luminescence | inhibition, % at 8 µM | 77% of 6,200 active | AID 504607;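 active = mean inhibition at 8 µM reaching about 37%, which flags the compound as non-specific, limit read from the data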;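 also: p53-null SaOS-2 cells with luciferase driven by a doxycycline-inducible promoter; compound on cells about two nights before reading with doxycycline added after day one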
# * = called active by the depositor; nt = no result shown. Rows were chosen to be rich in hits. Some 3.7% of all compounds tested hit in one or more screens of this group.
SMILES,MDM2 E3 inh,Beta2AR agonist,Mdm2 MdmX PPI,Dynein transport,UPR XBP1 act,CHOP UPR activ,Mdm2 MdmX conf,FLuc counter
CCCCCCCn1c(=O)c(C(=O)Nc2cnccn2)c(O)c2ccccc21,1,-1,65*,0.34,0,19,43*,44*
COc1ccc(-n2c(/C=C/c3ccc(O)c(O)c3)nc3ccccc3c2=O)cc1,nt,-23,45,nt,4,0,nt,nt
Oc1ccc(C(=C(Cl)Cl)c2ccc(O)cc2)cc1,nt,nt,32,nt,-2,0,nt,nt
Cc1nc2c(=O)n(C)c(=O)nc-2n(C)n1,-9,64*,74*,-0.74,-9,-6,58*,19
CC(C)c1oc(=O)cc2c1[C@@H](O)[C@H]1OC(=O)[C@@]3(C)C[C@@H](O)[C@@H](O)[C@@]2(C)C13 (some centres undefined),nt,75*,81*,0.29,5,0,58*,30
Clc1ccc(CO/N=C(\Cn2ccnc2)c2ccc(Cl)cc2Cl)c(Cl)c1,nt,nt,56*,nt,-7,7,29,nt
O=C1CCCN1CC#CCN1CCCC1,-9,-8,12,-1.1,-6,2,nt,nt
COc1ccc(/C=C/C(=O)c2c(O)n(CCC3=CCCCC3)c(=O)[nH]c2=O)cc1,-5,11,53*,1.1,2,0,26,nt
Cc1ccc2c(c1)C1CN(C)CCC1N2C(=O)c1cccnc1Cl (centres undefined),nt,0,12,-0.16,-2,1,nt,nt
O=C(c1ccco1)c1cn(Cc2ccc(Cl)cc2)c2ccccc12,3,-7,51*,-0.83,-2,1,34,68*
Cc1ccc2c(c1)C1CN(C)CCC1N2C(=O)CCCN1C(=O)c2cccc3cccc(c23)C1=O (centres undefined),-21,-12,51*,-1.5,2,0,23,nt
OCc1cnc[nH]1,nt,-8,-22,-0.64,-8,-1,nt,nt
Oc1c(Br)c(Br)c(Br)c(Br)c1Br,nt,4,21,nt,-1,-1,nt,nt
O=P(O)(O)C#Cc1ccccc1,-14,nt,nt,0.82,nt,nt,nt,nt
Oc1ccccc1-[n+]1c(-c2ccccc2)cc(-c2ccccc2)cc1-c1ccccc1,nt,-10,42,nt,2,0,nt,nt
CCCCCCCSc1cc(OC)c(CCN(C)C)cc1OC,-7,37,74*,-1.9,4,0,29,nt
Cc1ccc(-n2c(/C=C/c3ccccn3)nc3ccccc3c2=O)cc1,nt,-1,59*,nt,0,-1,17,nt
CCOC(=O)CC(NC(=O)C(Cc1ccc(N(CCCl)CCCl)cc1)NC(C)=O)C(=O)OCC (centres undefined),-6,16,81*,0.29,1,2,57*,15
Cc1ccc(C(=O)N[C@@H](C)CN2C3=NC[C@H](Cc4ccccc4)N3C[C@H]2Cc2ccc(O)cc2)cc1Br,22,nt,98*,-0.014,3,3,58*,57*
Clc1ccccc1Nc1ncnc(-n2cccc2)n1,10,6,-90,0.26,9,4,nt,nt
CNCCc1ccccc1,-77,nt,18,1.2,-3,-1,nt,nt
C=CCn1c(O)c(C(C)=Nc2ccc(C(=O)O)cc2)c(=O)[nH]c1=O,-72,-8,2,-0.53,-4,-2,nt,nt
COC(=O)C1=C(c2cccc(OC)c2OC)C[C@@H]2CC[C@H]1N2C(=O)NC1CC1,nt,15,3,nt,0,0,nt,nt
Cn1c(=O)n(CC(=O)N2CCC3(CC2)OCCO3)c(=O)c2ccccc21,-10,-4,14,0.49,0,1,nt,nt
CC(=NCc1ccco1)c1c(O)n(Cc2ccccc2)c(=O)[nH]c1=O,-9,-6,-5,-0.54,3,-1,nt,nt
SMILES,MDM2 E3 inh,Beta2AR agonist,Mdm2 MdmX PPI,Dynein transport,UPR XBP1 act,CHOP UPR activ,Mdm2 MdmX conf,FLuc counter
O=c1c2ccccc2[se]n1-c1ccccc1,nt,7,59*,0.61,-10,1,15,nt
CCN1CCN(C(=O)COc2ccc3c(c2)C(=O)CC2(CCN(C(C)=O)CC2)O3)CC1,-12,5,21,-0.47,4,-1,nt,nt
CC(C)(C)C(=O)O[C@H]1CC[C@@]2(C)C(=CC(=O)C3C2CC[C@]2(C)C(=O)[C@@H](F)CC32)C1 (some centres undefined),nt,5,9,nt,-1,0,nt,nt
CNC(C(=O)c1ccccc1)C(OC)c1ccc(C)cc1 (centres undefined),-1,3,-29,-0.6,-2,1,nt,nt
O=c1[nH]c2ccccc2n1C1CCN(CCCC(c2ccc(F)cc2)c2ccc(F)cc2)CC1,nt,15,66*,0.14,0,-3,10,nt
CC(=NCCN(C)C)c1c(O)n(Cc2ccccc2)c(=O)[nH]c1=O,-11,7,3,-0.02,-2,0,nt,nt
C=CCn1c(O)c(C(CC)=NCc2ccc3c(c2)OCO3)c(=O)[nH]c1=O,-15,5,55*,-0.16,2,-1,5,nt
CC(=O)O[C@@]12CO[C@@H]1C[C@H](O)[C@@]1(C)C(=O)[C@H](O)C3=C(C)[C@@H](OC(=O)[C@H](O)[C@@H](NC(=O)c4ccccc4)c4ccccc4)C[C@@](O)([C@@H](OC(=O)c4ccccc4)C12)C3(C)C (some centres undefined),nt,-8,54*,nt,-2,1,63*,50*
O=C(COc1ccccc1F)N1CCN(CCN2C(=O)c3cccc4cccc(c34)C2=O)CC1,-2,-16,-16,0.9,-1,-1,nt,nt

# Screens from PubChem.
